Activity calls are given as the source filed them. The calls are words filed in the database; no cut-off is given here.
Legend:
Calvarial osteoblast [1] = experiment: Inhibition of 1alpha,25-(OH)2D3-induced osteoclasts differentiation in mouse calvarial osteoblasts cocultured with mouse bone marrow macrophages incubated for 6 days by TRAP staining based microscopy; assay type: functional, cell-based
In short: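 Bone marrow cells (1 × 10^7) cocultured 6 days with calvarial osteoblasts (1 × 10^6) in α-MEM with 10% FBS and 0.1 μM 1α,25-(OH)2D3. Cells fixed in formaldehyde and ethanol–acetone, then TRAP-stained; TRAP-positive cells with three or more nuclei counted as osteoclasts.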

Osteoclast [2] = experiment: Inhibition of bone resorption in mouse osteoclasts obtained from coculturing mouse calvarial osteoblasts with mouse bone marrow macrophages assessed as inhibition of pit formation at 20 uM after 48 hrs by Mayer's hematoxylin staining based light microscopy; assay type: functional, cell-based
In short: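 Mature osteoclasts from collagen-gel cocultures (0.1 μM 1α,25-(OH)2D3 or 10 μM PGE2; collagenase release) replated on dentin slices with compound for 48 h. Cells removed, slices stained with Mayer's hematoxylin, pits counted per slice by light microscopy at 100×; three independent experiments.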

[3] = tested on: primary calvarial osteoblasts (Mus musculus); experiment: Induction of primary calvarial osteoblasts differentiation assessed as […] in alkaline phosphatase activity using p-nitrophenyl phosphate as substrate at 10 to 20 uM after 4 days
[4] = Cytotoxicity against mouse calvarial osteoblasts assessed as cell viability at 1 to 20 uM after 2 to 4 days by MTT assay; assay type: cell-based; conditions: calvarial osteoblast
In short: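 Primary calvarial osteoblasts from 1–2-day-old newborn mice (serial collagenase/dispase digests, fractions 2–5) exposed to 1, 5, 10, 20 μM for 2 days, or kept for at least 4 days with medium changed every 2–3 days; viability by MTT. Mean ± SD of three independent experiments.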

Mus musculus [5] = species: Mus musculus; experiment: Decrease in 1alpha,25-(OH)2D3-induced calcium levels in hypercalcemic C57BL/6 mouse serum at […] for […]; assay type: functional, organism-based
In short: (§1)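 C57BL/6 males, 6 weeks old, groups of five; 1α,25-(OH)2D3 given subcutaneously on three consecutive days, then PBS or compound at 25 or 100 μg/kg/day for 3 days; sacrifice on day 8. Serum calcium and phosphate by colorimetric kits, RANKL by ELISA; mean ± SD, Student's t test.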

[6] = Downregulation of RANKL-induced ERK phosphorylation in mouse bone marrow macrophages after 15 mins by Western blot analysis in presence of M-CSF
In short: (§2)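 Bone marrow macrophages from tibiae of 4–6-week ICR males, taken as cells adherent after 16–20 h in 50 ng/mL M-CSF. Treated with compound plus RANKL for 15 min, then lysed; phospho and total ERK, JNK and p38 detected by Western blot with ECL.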

[7] = Downregulation of RANKL-induced NFATc1 levels in mouse bone marrow macrophages at 5 to 20 uM after 24 hrs by Western blot analysis in presence of M-CSF; assay type: functional, cell-based; conditions: Macrophage
In short: (§3)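 Bone marrow macrophages made with 50 ng/mL M-CSF, exposed to compound and RANKL for 24 h; c-Fos and NFATc1 protein by Western blot, β-actin as loading control, ECL detection.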

[8] = Downregulation of RANKL-induced c-fos levels in mouse bone marrow macrophages at 5 to 20 uM after 24 hrs by Western blot analysis in presence of M-CSF; assay type: functional, cell-based; conditions: Macrophage; in short: as §3
Osteoclast [9] = experiment: Induction of disruption of 1alpha,25-(OH)2D3/PGE2-induced F-actin ring formation in mouse osteoclasts obtained from coculturing mouse calvarial osteoblasts with mouse bone marrow macrophages at 20 uM after 48 hrs by Alexa Fluor 488-conjugated phalloidin staining based fluorescence microscopy; assay type: functional, cell-based
In short: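 Bone marrow cells and calvarial osteoblasts cocultured 6–7 days on collagen with 0.1 μM 1α,25-(OH)2D3 or 10 μM PGE2; mature osteoclasts released with 0.2% collagenase (37 °C, 30 min). Treated 48 h, fixed in paraformaldehyde, F-actin rings stained with Alexa Fluor 488-phalloidin and viewed by fluorescence microscopy at 100×.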

[10] = target: Transcription factor p65 (Mus musculus) (UniProt Q04207); experiment: Downregulation of RANKL-induced p65 nuclear translocation in mouse bone marrow macrophages at 5 to 20 uM after 30 mins by Western blot analysis in presence of M-CSF
Calvarial osteoblast [11] = experiment: Effect on 1alpha,25-(OH)2D3-induced OPG mRNA expression in mouse calvarial osteoblasts at 5 and 10 uM after 24 hrs by RT-PCR method; assay type: functional, cell-based
In short: (§4)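 Calvarial osteoblasts from newborn mice grown 24 h in α-MEM with 10% FBS and 0.1 μM 1α,25-(OH)2D3, with or without compound. Total RNA reverse-transcribed, then PCR for RANKL (587 bp), OPG (720 bp), M-CSF (516 bp) and GAPDH (452 bp) as control. Products run on 2% agarose with ethidium bromide; three independent experiments.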

[12] = Downregulation of 1alpha,25-(OH)2D3-induced RANKL mRNA expression in mouse calvarial osteoblasts at 5 and 10 uM after 24 hrs by RT-PCR method; assay type: functional, cell-based; conditions: Calvarial osteoblast; in short: as §4
Mus musculus [13] = experiment: Decrease in 1alpha,25-(OH)2D3-induced OPG levels in hypercalcemic C57BL/6 mouse serum at 5 to 100 ug/kg/day for 5 days; assay type: functional, organism-based
[14] = target: T1, NF-kappa-B inhibitor alpha (Mus musculus) (UniProt Q9Z1E3); experiment: Downregulation of RANKL-induced IkappaB alpha phosphorylation in mouse bone marrow macrophages at 5 to 20 uM after 30 mins by Western blot analysis in presence of M-CSF
T1 sequence (whole entry): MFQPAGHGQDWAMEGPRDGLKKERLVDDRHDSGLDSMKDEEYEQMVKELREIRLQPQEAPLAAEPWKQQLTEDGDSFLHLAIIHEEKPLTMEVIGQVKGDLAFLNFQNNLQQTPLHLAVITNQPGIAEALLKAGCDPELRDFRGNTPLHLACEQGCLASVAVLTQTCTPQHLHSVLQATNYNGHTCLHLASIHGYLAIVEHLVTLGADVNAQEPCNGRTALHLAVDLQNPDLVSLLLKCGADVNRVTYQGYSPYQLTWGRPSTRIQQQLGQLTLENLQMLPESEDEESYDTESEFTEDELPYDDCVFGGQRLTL

[15] = target: Transcription factor p65 (Mus musculus) (UniProt Q04207); experiment: Downregulation of RANKL-induced p65 phosphorylation in mouse bone marrow macrophages at 5 to 20 uM after 30 mins by Western blot analysis in presence of M-CSF
[16] = Downregulation of RANKL-induced p38 MAPK phosphorylation in mouse bone marrow macrophages after 15 mins by Western blot analysis in presence of M-CSF; in short: as §2
[17] = tested on: primary calvarial osteoblasts (Mus musculus); experiment: Induction of primary calvarial osteoblasts differentiation assessed as alkaline phosphatase activity at 1 to 20 uM using p-nitrophenyl phosphate as substrate after 7 to 14 days in presence of 1alpha,25-(OH)2D3
Calvarial osteoblast [18] = experiment: Effect on 1alpha,25-(OH)2D3-induced M-CSF mRNA expression in mouse calvarial osteoblasts at 5 and 10 uM after 24 hrs by RT-PCR method; assay type: functional, cell-based; in short: as §4
[19] = Downregulation of RANKL-induced JNK phosphorylation in mouse bone marrow macrophages after 15 mins by Western blot analysis in presence of M-CSF; in short: as §2
Mus musculus [20] = species: Mus musculus; experiment: Decrease in 1alpha,25-(OH)2D3-induced phosphate levels in hypercalcemic C57BL/6 mouse serum at […]/day […]; assay type: functional, organism-based; in short: as §1
Mus musculus [21] = species: Mus musculus; experiment: Decrease in 1alpha,25-(OH)2D3-induced RANKL levels in hypercalcemic C57BL/6 mouse serum at […] […] by ELISA method; assay type: functional, organism-based; in short: as §1

Transcription factor p65 (Mus musculus), sequence (Q04207 whole entry): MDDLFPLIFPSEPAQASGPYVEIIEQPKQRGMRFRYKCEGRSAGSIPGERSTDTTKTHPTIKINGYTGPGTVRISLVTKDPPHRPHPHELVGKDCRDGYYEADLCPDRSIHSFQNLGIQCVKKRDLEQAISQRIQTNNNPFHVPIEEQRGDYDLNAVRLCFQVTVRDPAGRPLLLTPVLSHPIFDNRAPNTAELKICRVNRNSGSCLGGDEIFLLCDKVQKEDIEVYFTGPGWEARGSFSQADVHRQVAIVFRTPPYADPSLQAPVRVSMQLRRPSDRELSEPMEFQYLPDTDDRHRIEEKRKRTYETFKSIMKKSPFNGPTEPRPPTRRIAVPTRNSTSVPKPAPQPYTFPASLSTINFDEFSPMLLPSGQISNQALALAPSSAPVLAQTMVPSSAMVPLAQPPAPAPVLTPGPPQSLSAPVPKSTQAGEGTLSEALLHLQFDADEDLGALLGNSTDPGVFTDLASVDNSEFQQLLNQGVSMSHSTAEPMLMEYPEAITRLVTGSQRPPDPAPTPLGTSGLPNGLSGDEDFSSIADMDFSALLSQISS

inhibition [6]: Dose-dependent effect
inhibition [10]: Active
Activity [14]: Active
Activity [15]: Active
inhibition [16]: Dose-dependent effect
inhibition [19]: inactive
SMILES: C=C(C)[C@@H]1CC[C@]2(C)CC[C@]3(C)[C@H](CC[C@@H]4[C@@]5(C)CC[C@H](O)C(C)(C)[C@@H]5CC[C@]43C)[C@@H]12 [LUPEOL]
inhibition (Calvarial osteoblast [1]): Active
inhibition (Osteoclast [2]): Active
Activity [3]: Active
Activity [4]: Non-toxic
Activity (Mus musculus [5]): inactive
Activity [7]: Active
Activity [8]: Active
Activity (Osteoclast [9]): Active
Activity (Calvarial osteoblast [11]): inactive
Activity [12]: Active
Activity (Mus musculus [13]): inactive
Activity [17]: inactive
Activity (Calvarial osteoblast [18]): inactive
Activity (Mus musculus [20]): inactive
Activity (Mus musculus [21]): Active
